Experimental data taken from ChEMBL document CHEMBL2062460, “Disubstituted thiourea derivatives and their activity on CNS: synthesis and biological evaluation” (Eur J Med Chem, 2012).
Converted amounts (≈) assume the structure as drawn. The source made the active and inactive calls. The rule behind the calls is not given here.

Tests used:
Staphylococcus aureus [1] = assay: Antibacterial activity against methicillin-resistant Staphylococcus aureus clinical isolate 306/08 after 18 hrs by twofold serial agar dilution technique; type: functional; settings: clinical isolate 306/08, 18 h
Summary of the method: (§1)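 Clinical isolates came from patients in Warsaw Medical University Hospitals and were classed as methicillin-susceptible or -resistant. MIC was determined by twofold serial agar dilution on Mueller–Hinton II agar (CLSI), 3.125–400 µg/mL in agar, with compounds in methanol or DMSO. Inoculum was 10^4 CFU/mL and plates were read after 18 h at 35 °C.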

Staphylococcus aureus [2] = assay: Antibacterial activity against methicillin-resistant Staphylococcus aureus clinical isolate 357/09 after 18 hrs by twofold serial agar dilution technique; type: functional; settings: clinical isolate 357/09, 18 h; summary of the method: as §1
Staphylococcus aureus [3] = assay: Antibacterial activity against Staphylococcus aureus ATCC 25923 at 400 ug/disc after 18 hrs by disc diffusion method; type: functional; settings: ATCC 25923, 18 h, read-out: DIZ
Summary of the method: (§2)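 Disc diffusion per CLSI on Mueller–Hinton II agar; 9 mm paper discs loaded from methanol or DMSO solutions to 400 µg per disc, dried; growth inhibition zone diameter read after 18 h at 35 °C.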

Candida parapsilosis = assay: Antifungal activity against Candida parapsilosis ATCC 22019 at 400 ug/disc after 18 hrs by disc diffusion method; type: functional, organism-based
Summary of the method: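 Yeasts tested by disc diffusion (CLSI) on RPMI agar with 2% glucose; 9 mm paper discs bearing 400 µg compound from methanol or DMSO solution; inhibition zone diameter read after 18 h at 35 °C.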

Pseudomonas aeruginosa = assay: Antibacterial activity against Pseudomonas aeruginosa ATCC 27853 at 400 ug/disc after 18 hrs by disc diffusion method; type: functional, organism-based; summary of the method: as §2
Staphylococcus aureus [4] = assay: Antibacterial activity against methicillin-resistant Staphylococcus aureus clinical isolate 325/09 after 18 hrs by twofold serial agar dilution technique; type: functional; settings: clinical isolate 325/09, 18 h; summary of the method: as §1
Staphylococcus aureus [5] = assay: Antibacterial activity against Staphylococcus aureus ATCC 6538 after 18 hrs by twofold serial agar dilution technique; type: functional; settings: ATCC 6538, 18 h
Summary of the method: (§3)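 Twofold serial agar dilution on Mueller–Hinton II agar, following CLSI guidelines. Compounds were dissolved in methanol or DMSO and tested at final agar concentrations of 3.125–400 µg/mL. Final inoculum was 10^4 CFU/mL.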

Staphylococcus aureus [6] = assay: Antibacterial activity against methicillin-resistant Staphylococcus aureus clinical isolate 356/09 after 18 hrs by twofold serial agar dilution technique; type: functional; settings: clinical isolate 356/09, 18 h; summary of the method: as §1
Staphylococcus aureus [7] = assay: Antibacterial activity against Staphylococcus aureus NCTC 4163 after 18 hrs by twofold serial agar dilution technique; type: functional; settings: NCTC 4163, 18 h; summary of the method: as §3
[8] = tested on: Staphylococcus epidermidis; assay: Antibacterial activity against Staphylococcus epidermidis ATCC 12228 after 18 hrs by twofold serial agar dilution technique; type: functional; settings: ATCC 12228, 18 h; summary of the method: as §3
Staphylococcus aureus [9] = assay: Antibacterial activity against methicillin-resistant Staphylococcus aureus clinical isolate 329/08 after 18 hrs by twofold serial agar dilution technique; type: functional; settings: clinical isolate 329/08, 18 h; summary of the method: as §1
Staphylococcus aureus [10] = assay: Antibacterial activity against methicillin-susceptible Staphylococcus aureus clinical isolate 338/08 after 18 hrs by twofold serial agar dilution technique; type: functional; settings: clinical isolate 338/08, 18 h; summary of the method: as §1
Micrococcus luteus [11] = assay: Antibacterial activity against Micrococcus luteus ATCC 9341 at 400 ug/disc after 18 hrs by disc diffusion method; type: functional; settings: ATCC 9341, 18 h, read-out: DIZ; summary of the method: as §2
Staphylococcus aureus [12] = assay: Antibacterial activity against methicillin-susceptible Staphylococcus aureus clinical isolate 372/09 after 18 hrs by twofold serial agar dilution technique; type: functional; settings: clinical isolate 372/09, 18 h; summary of the method: as §1
Escherichia coli [13] = assay: Antibacterial activity against Escherichia coli ATCC 25922 at 400 ug/disc after 18 hrs by disc diffusion method; type: functional, organism-based; summary of the method: as §2
Staphylococcus aureus [14] = assay: Antibacterial activity against Staphylococcus aureus ATCC 29213 after 18 hrs by twofold serial agar dilution technique; type: functional; settings: ATCC 29213, 18 h; summary of the method: as §3
Escherichia coli [15] = assay: Antibacterial activity against Escherichia coli ATCC 10538 at 400 ug/disc after 18 hrs by disc diffusion method; type: functional, organism-based; summary of the method: as §2
[16] = tested on: Staphylococcus epidermidis; assay: Antibacterial activity against methicillin-resistant Staphylococcus epidermidis clinical isolate 318/08 after 18 hrs by twofold serial agar dilution technique; type: functional; settings: clinical isolate 318/08, 18 h; summary of the method: as §1
Micrococcus luteus [17] = assay: Antibacterial activity against Micrococcus luteus ATCC 10240 at 400 ug/disc after 18 hrs by disc diffusion method; type: functional; settings: ATCC 10240, 18 h, read-out: DIZ; summary of the method: as §2
[18] = tested on: Staphylococcus epidermidis; assay: Antibacterial activity against methicillin-resistant Staphylococcus epidermidis clinical isolate 341/09 after 18 hrs by twofold serial agar dilution technique; type: functional; settings: clinical isolate 341/09, 18 h; summary of the method: as §1
Bacillus cereus [19] = assay: Antibacterial activity against Bacillus cereus ATCC 11778 at 400 ug/disc after 18 hrs by disc diffusion method; type: functional; settings: ATCC 11778, 18 h, read-out: DIZ; summary of the method: as §2
Staphylococcus aureus [20] = assay: Antibacterial activity against methicillin-susceptible Staphylococcus aureus clinical isolate 339/09 after 18 hrs by twofold serial agar dilution technique; type: functional; settings: clinical isolate 339/09, 18 h; summary of the method: as §1
Staphylococcus aureus [21] = assay: Antibacterial activity against methicillin-susceptible Staphylococcus aureus clinical isolate 256/08 after 18 hrs by twofold serial agar dilution technique; type: functional; settings: clinical isolate 256/08, 18 h; summary of the method: as §1
[22] = Cytotoxicity against human MT4 cells after 96 hrs by MTT assay; type: cell-based
Staphylococcus aureus [23] = assay: Antibacterial activity against methicillin-resistant Staphylococcus aureus clinical isolate 309/08 after 18 hrs by twofold serial agar dilution technique; type: functional; settings: clinical isolate 309/08, 18 h; summary of the method: as §1
Escherichia coli [24] = assay: Antibacterial activity against Escherichia coli NCTC 8196 at 400 ug/disc after 18 hrs by disc diffusion method; type: functional, organism-based; summary of the method: as §2
Bacillus cereus [25] = assay: Antibacterial activity against Bacillus cereus ATCC 11778 after 18 hrs by twofold serial agar dilution technique; type: functional; settings: ATCC 11778, 18 h

Structure (SMILES)	MIC (Staphylococcus aureus [1])	MIC (Staphylococcus aureus [2])	zone of inhibition at 400 µg/disc (Staphylococcus aureus [3])	diameter of the inhibition zone (DIZ) (Candida parapsilosis)	diameter of the inhibition zone (DIZ) (Pseudomonas aeruginosa)	MIC (Staphylococcus aureus [4])	MIC (Staphylococcus aureus [5])	MIC (Staphylococcus aureus [6])	MIC (Staphylococcus aureus [7])	MIC [8]	MIC (Staphylococcus aureus [9])	MIC (Staphylococcus aureus [10])	zone of inhibition at 400 µg/disc (Micrococcus luteus [11])	MIC (Staphylococcus aureus [12])	diameter of the inhibition zone (DIZ) (Escherichia coli [13])	MIC (Staphylococcus aureus [14])	diameter of the inhibition zone (DIZ) (Escherichia coli [15])	zone of inhibition at 400 µg/disc (Micrococcus luteus [17])	zone of inhibition at 400 µg/disc (Bacillus cereus [19])	MIC (Staphylococcus aureus [20])	other results
S=C(Nc1ccc(I)cc1)Nc1nc[nH]n1	50 µg/mL (≈ 145 µM)	50 µg/mL (≈ 145 µM)	13 mm	inactive	inactive	25 µg/mL (≈ 72.4 µM)	25 µg/mL (≈ 72.4 µM)	50 µg/mL (≈ 145 µM)	25 µg/mL (≈ 72.4 µM)	25 µg/mL (≈ 72.4 µM)	25 µg/mL (≈ 72.4 µM)	50 µg/mL (≈ 145 µM)	13 mm	25 µg/mL (≈ 72.4 µM)	inactive	25 µg/mL (≈ 72.4 µM)	inactive	16 mm	13 mm	50 µg/mL (≈ 145 µM)	MIC [16]: 12.5 µg/mL (≈ 36.2 µM); MIC [18]: 50 µg/mL (≈ 145 µM); MIC (Staphylococcus aureus [21]): 25 µg/mL (≈ 72.4 µM); CC50 at 96 h [22]: 46 µM; MIC (Staphylococcus aureus [23]): 25 µg/mL (≈ 72.4 µM); diameter of the inhibition zone (DIZ) (Escherichia coli [24]): inactive; MIC (Bacillus cereus [25]): 12.5 µg/mL (≈ 36.2 µM)
S=C(Nc1ccc(Cl)cc1)Nc1nc[nH]n1	25 µg/mL (≈ 98.5 µM)	50 µg/mL (≈ 197 µM)	23 mm	inactive	inactive	25 µg/mL (≈ 98.5 µM)	25 µg/mL (≈ 98.5 µM)	25 µg/mL (≈ 98.5 µM)	25 µg/mL (≈ 98.5 µM)	25 µg/mL (≈ 98.5 µM)	25 µg/mL (≈ 98.5 µM)	25 µg/mL (≈ 98.5 µM)	26 mm	25 µg/mL (≈ 98.5 µM)	inactive	25 µg/mL (≈ 98.5 µM)	inactive	30 mm	16 mm	25 µg/mL (≈ 98.5 µM)	MIC [16]: 25 µg/mL (≈ 98.5 µM); MIC [18]: 12.5 µg/mL (≈ 49.3 µM); MIC (Staphylococcus aureus [21]): 25 µg/mL (≈ 98.5 µM); CC50 at 96 h [22]: 47 µM; MIC (Staphylococcus aureus [23]): 25 µg/mL (≈ 98.5 µM); diameter of the inhibition zone (DIZ) (Escherichia coli [24]): inactive; MIC (Bacillus cereus [25]): 12.5 µg/mL (≈ 49.3 µM)
Fc1ccc(NC(=S)Nc2nc[nH]n2)cc1	50 µg/mL (≈ 211 µM)	50 µg/mL (≈ 211 µM)	18 mm	inactive	inactive	50 µg/mL (≈ 211 µM)	50 µg/mL (≈ 211 µM)	50 µg/mL (≈ 211 µM)	50 µg/mL (≈ 211 µM)	25 µg/mL (≈ 105 µM)	50 µg/mL (≈ 211 µM)	50 µg/mL (≈ 211 µM)	19 mm	50 µg/mL (≈ 211 µM)	inactive	25 µg/mL (≈ 105 µM)	inactive	23 mm	16 mm	50 µg/mL (≈ 211 µM)	MIC [16]: 50 µg/mL (≈ 211 µM); MIC [18]: 100 µg/mL (≈ 421 µM); MIC (Staphylococcus aureus [21]): 50 µg/mL (≈ 211 µM); CC50 at 96 h [22]: > 100 µM; MIC (Staphylococcus aureus [23]): 50 µg/mL (≈ 211 µM); diameter of the inhibition zone (DIZ) (Escherichia coli [24]): inactive; MIC (Bacillus cereus [25]): 6.25 µg/mL (≈ 26.3 µM)
Fc1cccc(NC(=S)Nc2nc[nH]n2)c1	12.5 µg/mL (≈ 52.7 µM)	25 µg/mL (≈ 105 µM)	34 mm	inactive	inactive	12.5 µg/mL (≈ 52.7 µM)	100 µg/mL (≈ 421 µM)	12.5 µg/mL (≈ 52.7 µM)	50 µg/mL (≈ 211 µM)	50 µg/mL (≈ 211 µM)	12.5 µg/mL (≈ 52.7 µM)	24 µg/mL (≈ 101 µM)	36 mm	25 µg/mL (≈ 105 µM)	inactive	50 µg/mL (≈ 211 µM)	inactive	40 mm	14 mm	12.5 µg/mL (≈ 52.7 µM)	MIC (Staphylococcus aureus [21]): 25 µg/mL (≈ 105 µM); MIC (Staphylococcus aureus [23]): 12.5 µg/mL (≈ 52.7 µM); diameter of the inhibition zone (DIZ) (Escherichia coli [24]): inactive; MIC (Bacillus cereus [25]): 50 µg/mL (≈ 211 µM)
